Data from ChEMBL document CHEMBL4334451, “Natural Alkaloid Berberine Activity against Pseudomonas aeruginosa MexXY-Mediated Aminoglycoside Resistance: In Silico and in Vitro Studies” (J Nat Prod, 2019).
Activity calls are given as the source filed them. The calls are words filed in the database; no cut-off is given here.

Legend:
Format in all cases: protein-complex assay
[1] = target: T1, MexXY/OprM (Pseudomonas aeruginosa (strain ATCC 15692 / DSM 22644 / CIP 104116 / JCM14847 / LMG 12228 / 1C / PRS 101 / PAO1)) (UniProt Q51487+Q9ZNG9+Q9ZNG8); assay: Inhibition of MexXY/OPRM in Pseudomonas aeruginosa K767 assessed as reduction in bacterial resistance to tobramycin by measuring tobramycin MIC at 80 ug/ml incubated for 24 to 48 hrs by broth microdilution method (reference value: 0.25 ug/ml)
Procedure, shortened: (§1)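 Broth microdilution per CLSI, with P. aeruginosa ATCC 27853 as reference strain, in 2-fold dilution series. Plates were incubated at 37°C and read for visible growth at 24 and 48 h. Berberine stock was in 50% DMSO/50% methanol, with final DMSO kept near 1%. Berberine was tested at 10–320 µg/ml, alone or at a fixed level with serial tobramycin.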

[2] = target: T1, MexXY/OprM (Pseudomonas aeruginosa (strain ATCC 15692 / DSM 22644 / CIP 104116 / JCM14847 / LMG 12228 / 1C / PRS 101 / PAO1)); assay: Inhibition of MexXY/OPRM in Pseudomonas aeruginosa C52 assessed as reduction in bacterial resistance to tobramycin by measuring tobramycin MIC at 80 ug/ml incubated for 24 to 48 hrs by broth microdilution method (reference value: >128 ug/ml)
[3] = target: T1, MexXY/OprM (Pseudomonas aeruginosa (strain ATCC 15692 / DSM 22644 / CIP 104116 / JCM14847 / LMG 12228 / 1C / PRS 101 / PAO1)); assay: Inhibition of MexXY/OPRM in Pseudomonas aeruginosa C61 assessed as reduction in bacterial resistance to tobramycin by measuring tobramycin MIC at 80 ug/ml incubated for 24 to 48 hrs by broth microdilution method (reference value: 64 ug/ml)
[4] = target: T1, MexXY/OprM (Pseudomonas aeruginosa (strain ATCC 15692 / DSM 22644 / CIP 104116 / JCM14847 / LMG 12228 / 1C / PRS 101 / PAO1)); assay: Inhibition of MexXY/OPRM in Pseudomonas aeruginosa C86 assessed as reduction in bacterial resistance to tobramycin by measuring tobramycin MIC at 80 ug/ml incubated for 24 to 48 hrs by broth microdilution method (reference value: 128 ug/ml); procedure, shortened: as §1
[5] = target: T1, MexXY/OprM (Pseudomonas aeruginosa (strain ATCC 15692 / DSM 22644 / CIP 104116 / JCM14847 / LMG 12228 / 1C / PRS 101 / PAO1)); assay: Inhibition of MexXY/OPRM in Pseudomonas aeruginosa C95 assessed as reduction in bacterial resistance to tobramycin by measuring tobramycin MIC at 80 ug/ml incubated for 24 to 48 hrs by broth microdilution method (reference value: 32 ug/ml); procedure, shortened: as §1
[6] = target: T1, MexXY/OprM (Pseudomonas aeruginosa (strain ATCC 15692 / DSM 22644 / CIP 104116 / JCM14847 / LMG 12228 / 1C / PRS 101 / PAO1)); assay: Inhibition of MexXY/OPRM in Pseudomonas aeruginosa C103 assessed as reduction in bacterial resistance to tobramycin by measuring tobramycin MIC at 80 ug/ml incubated for 24 to 48 hrs by broth microdilution method (reference value: 4 ug/ml)
[7] = target: T1, MexXY/OprM (Pseudomonas aeruginosa (strain ATCC 15692 / DSM 22644 / CIP 104116 / JCM14847 / LMG 12228 / 1C / PRS 101 / PAO1)); assay: Inhibition of MexXY/OPRM in Pseudomonas aeruginosa C104 assessed as reduction in bacterial resistance to tobramycin by measuring tobramycin MIC at 80 ug/ml incubated for 24 to 48 hrs by broth microdilution method (reference value: 32 ug/ml)
[8] = target: T1, MexXY/OprM (Pseudomonas aeruginosa (strain ATCC 15692 / DSM 22644 / CIP 104116 / JCM14847 / LMG 12228 / 1C / PRS 101 / PAO1)); assay: Inhibition of MexXY/OPRM in Pseudomonas aeruginosa AR51 assessed as reduction in bacterial resistance to tobramycin by measuring tobramycin MIC at 80 ug/ml incubated for 24 to 48 hrs by broth microdilution method (reference value: 16 ug/ml)
[9] = target: T1, MexXY/OprM (Pseudomonas aeruginosa (strain ATCC 15692 / DSM 22644 / CIP 104116 / JCM14847 / LMG 12228 / 1C / PRS 101 / PAO1)); assay: Inhibition of MexXY/OPRM in Pseudomonas aeruginosa C95 assessed as reduction in bacterial resistance to tobramycin by measuring increase in tobramycin-mediated bactericidal activity at 80 ug/ml in presence of 0.5XMIC tobramycin measured after 4 hrs by Time-kill curve analysis
[10] = target: T1, MexXY/OprM (Pseudomonas aeruginosa (strain ATCC 15692 / DSM 22644 / CIP 104116 / JCM14847 / LMG 12228 / 1C / PRS 101 / PAO1)); assay: Inhibition of MexXY/OPRM in Pseudomonas aeruginosa C6 assessed as bacterial growth up to 320 ug/ml incubated for 24 to 48 hrs by broth microdilution method
Procedure, shortened: (§2)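 Broth microdilution following CLSI guidelines, with P. aeruginosa ATCC 27853 as reference strain. Berberine was tested at 2-fold concentrations from 10 to 320 µg/ml, dissolved in 50% DMSO/50% methanol, with the top concentration set to keep final DMSO close to 1%. Plates were incubated at 37°C and read for visible growth at 24 and 48 h.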

[11] = target: T1, MexXY/OprM (Pseudomonas aeruginosa (strain ATCC 15692 / DSM 22644 / CIP 104116 / JCM14847 / LMG 12228 / 1C / PRS 101 / PAO1)); assay: Inhibition of MexXY/OPRM in Pseudomonas aeruginosa C25 assessed as bacterial growth up to 320 ug/ml incubated for 24 to 48 hrs by broth microdilution method; procedure, shortened: as §2
[12] = target: T1, MexXY/OprM (Pseudomonas aeruginosa (strain ATCC 15692 / DSM 22644 / CIP 104116 / JCM14847 / LMG 12228 / 1C / PRS 101 / PAO1)); assay: Inhibition of MexXY/OPRM in Pseudomonas aeruginosa C52 assessed as bacterial growth up to 320 ug/ml incubated for 24 to 48 hrs by broth microdilution method; procedure, shortened: as §2
[13] = target: T1, MexXY/OprM (Pseudomonas aeruginosa (strain ATCC 15692 / DSM 22644 / CIP 104116 / JCM14847 / LMG 12228 / 1C / PRS 101 / PAO1)); assay: Inhibition of MexXY/OPRM in Pseudomonas aeruginosa C59 assessed as bacterial growth up to 320 ug/ml incubated for 24 to 48 hrs by broth microdilution method; procedure, shortened: as §2
[14] = target: T1, MexXY/OprM (Pseudomonas aeruginosa (strain ATCC 15692 / DSM 22644 / CIP 104116 / JCM14847 / LMG 12228 / 1C / PRS 101 / PAO1)); assay: Inhibition of MexXY/OPRM in Pseudomonas aeruginosa C60 assessed as bacterial growth up to 320 ug/ml incubated for 24 to 48 hrs by broth microdilution method; procedure, shortened: as §2
[15] = target: T1, MexXY/OprM (Pseudomonas aeruginosa (strain ATCC 15692 / DSM 22644 / CIP 104116 / JCM14847 / LMG 12228 / 1C / PRS 101 / PAO1)); assay: Inhibition of MexXY/OPRM in Pseudomonas aeruginosa C70 assessed as bacterial growth up to 320 ug/ml incubated for 24 to 48 hrs by broth microdilution method; procedure, shortened: as §2
[16] = target: T1, MexXY/OprM (Pseudomonas aeruginosa (strain ATCC 15692 / DSM 22644 / CIP 104116 / JCM14847 / LMG 12228 / 1C / PRS 101 / PAO1)); assay: Inhibition of MexXY/OPRM in Pseudomonas aeruginosa C86 assessed as bacterial growth up to 320 ug/ml incubated for 24 to 48 hrs by broth microdilution method; procedure, shortened: as §1
[17] = target: T1, MexXY/OprM (Pseudomonas aeruginosa (strain ATCC 15692 / DSM 22644 / CIP 104116 / JCM14847 / LMG 12228 / 1C / PRS 101 / PAO1)); assay: Inhibition of MexXY/OPRM in Pseudomonas aeruginosa C93 assessed as bacterial growth up to 320 ug/ml incubated for 24 to 48 hrs by broth microdilution method; procedure, shortened: as §1
[18] = target: T1, MexXY/OprM (Pseudomonas aeruginosa (strain ATCC 15692 / DSM 22644 / CIP 104116 / JCM14847 / LMG 12228 / 1C / PRS 101 / PAO1)); assay: Inhibition of MexXY/OPRM in Pseudomonas aeruginosa C95 assessed as bacterial growth up to 320 ug/ml incubated for 24 to 48 hrs by broth microdilution method; procedure, shortened: as §1
[19] = target: T1, MexXY/OprM (Pseudomonas aeruginosa (strain ATCC 15692 / DSM 22644 / CIP 104116 / JCM14847 / LMG 12228 / 1C / PRS 101 / PAO1)); assay: Inhibition of MexXY/OPRM in Pseudomonas aeruginosa C98 assessed as bacterial growth up to 320 ug/ml incubated for 24 to 48 hrs by broth microdilution method; procedure, shortened: as §1
[20] = target: T1, MexXY/OprM (Pseudomonas aeruginosa (strain ATCC 15692 / DSM 22644 / CIP 104116 / JCM14847 / LMG 12228 / 1C / PRS 101 / PAO1)); assay: Inhibition of MexXY/OPRM in Pseudomonas aeruginosa C103 assessed as bacterial growth up to 320 ug/ml incubated for 24 to 48 hrs by broth microdilution method; procedure, shortened: as §2
[21] = target: T1, MexXY/OprM (Pseudomonas aeruginosa (strain ATCC 15692 / DSM 22644 / CIP 104116 / JCM14847 / LMG 12228 / 1C / PRS 101 / PAO1)); assay: Inhibition of MexXY/OPRM in Pseudomonas aeruginosa AR48 assessed as bacterial growth up to 320 ug/ml incubated for 24 to 48 hrs by broth microdilution method; procedure, shortened: as §2
[22] = target: T1, MexXY/OprM (Pseudomonas aeruginosa (strain ATCC 15692 / DSM 22644 / CIP 104116 / JCM14847 / LMG 12228 / 1C / PRS 101 / PAO1)); assay: Inhibition of MexXY/OPRM in Pseudomonas aeruginosa AR51 assessed as bacterial growth up to 320 ug/ml incubated for 24 to 48 hrs by broth microdilution method; procedure, shortened: as §2
[23] = target: T1, MexXY/OprM (Pseudomonas aeruginosa (strain ATCC 15692 / DSM 22644 / CIP 104116 / JCM14847 / LMG 12228 / 1C / PRS 101 / PAO1)); assay: Inhibition of MexXY/OPRM in Pseudomonas aeruginosa AR61 assessed as bacterial growth up to 320 ug/ml incubated for 24 to 48 hrs by broth microdilution method; procedure, shortened: as §2
[24] = target: T1, MexXY/OprM (Pseudomonas aeruginosa (strain ATCC 15692 / DSM 22644 / CIP 104116 / JCM14847 / LMG 12228 / 1C / PRS 101 / PAO1)); assay: Inhibition of MexXY/OPRM in Pseudomonas aeruginosa C25 assessed as reduction in bacterial resistance to tobramycin by measuring fold reduction in tobramycin MIC at 80 ug/ml incubated for 24 to 48 hrs by broth microdilution method
[25] = target: T1, MexXY/OprM (Pseudomonas aeruginosa (strain ATCC 15692 / DSM 22644 / CIP 104116 / JCM14847 / LMG 12228 / 1C / PRS 101 / PAO1)); assay: Inhibition of MexXY/OPRM in Pseudomonas aeruginosa C61 assessed as reduction in bacterial resistance to tobramycin by measuring fold reduction in tobramycin MIC at 80 ug/ml incubated for 24 to 48 hrs by broth microdilution method
[26] = target: T1, MexXY/OprM (Pseudomonas aeruginosa (strain ATCC 15692 / DSM 22644 / CIP 104116 / JCM14847 / LMG 12228 / 1C / PRS 101 / PAO1)); assay: Inhibition of MexXY/OPRM in Pseudomonas aeruginosa C104 assessed as reduction in bacterial resistance to tobramycin by measuring fold reduction in tobramycin MIC at 80 ug/ml incubated for 24 to 48 hrs by broth microdilution method

Compound: COc1ccc2cc3[n+](cc2c1OC)CCc1cc2c(cc1-3)OCO2 [BERBERINE]
- MIC [1]: 0.125 µg/mL
- MIC [2]: 128 µg/mL
- MIC [3]: 16 µg/mL
- MIC [4]: 16 µg/mL
- MIC [5]: 4 µg/mL
- MIC [6]: 4 µg/mL
- MIC [7]: 8 µg/mL
- MIC [8]: 8 µg/mL
- inhibition [9]: Active
- inhibition [10]: inactive
- inhibition [11]: inactive
- inhibition [12]: inactive
- inhibition [13]: inactive
- inhibition [14]: inactive
- inhibition [15]: inactive
- inhibition [16]: inactive
- inhibition [17]: inactive
- inhibition [18]: inactive
- inhibition [19]: inactive
- inhibition [20]: inactive
- inhibition [21]: inactive
- inhibition [22]: inactive
- inhibition [23]: inactive
- fold change (FC) [24]: 16
- fold change (FC) [25]: > 2
- fold change (FC) [26]: > 2
